In brackets after ≈: the same amount, converted by molar mass. Activity calls are given as the source filed them. No cut-off for these calls is given here.
Experiments:
[1] = Cytotoxicity in human HeLa cells after 24 hrs by XTT assay; format: cell-based
Summary of the method: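 HeLa cells, 30,000 per well in DMEM with 10% fetal serum and penicillin/streptomycin. Compound added from DMSO to final 0.1, 0.25, 0.5, 1, 10, 25, 50, 75, 100 µM; DMSO-only controls. 24 h at 37 °C, then medium exchanged for phenol red-free medium, XTT-PMS added, 4 h at 37 °C, absorbance read at 450 and 500 nm. Two experiments, each in triplicate.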

[2] = Binding affinity to Helicobacter pyroli flavodoxin expressed in Escherichia coli by isothermal titration calorimetry analysis; parameters: species or system Helicobacter pylori
Summary of the method: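 ITC at 25°C: degassed 20 µM protein titrated with ~500 µM inhibitor, both in 50 mM EPPS pH 9.0, 5% DMSO. Injection heats fitted to a 1:1 binding model for Kd.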

[3] = Therapeutic index, ratio of MCC for human HeLa cells to MIC for Helicobacter pylori; format: cell-based; conditions: read-out: TI
[4] = system: Helicobacter pylori; experiment: Antibacterial activity against Helicobacter pylori after 28 hrs by microdilution method; format: functional
[5] = system: Helicobacter pylori; experiment: Bactericidal activity against Helicobacter pylori at 2 times MIC; format: functional, organism-based

| Compound | MCC at 24 h [1] | Kd [2] | selectivity ratio [3] | MIC [4] | Activity [5] |
| --- | --- | --- | --- | --- | --- |
| O=C(Nc1ccc(Cl)cc1Cl)OCCSc1ccc([N+](=O)[O-])c2nonc12 | 1.7 µM | – | – | – | – |
| O=[N+]([O-])/C=C/c1cc(Cl)cc(Br)c1 | 2.7 µM | 10 µM | – | – | – |
| COc1ccc(CSc2ccc([N+](=O)[O-])c3nonc23)cc1 | 1.7 µM | – | – | – | – |
| COc1cccc(/C=C(\C)[N+](=O)[O-])c1 | 0.7 µM | 5.5 µM | 0.3 | 2.4 µM (≈ 0.464 µg/mL) | – |
| O=[N+]([O-])/C=C/c1ccc(Cl)c(C(F)(F)F)c1 | 5 µM | 2.8 µM | 4.7 | 1.06 µM (≈ 0.267 µg/mL) | – |
| Brc1cccc2nsnc12 | 100 µM | – | – | – | – |
| O=[N+]([O-])/C=C/c1ccc(F)cc1Br | 10 µM | 19 µM | 2.1 | 4.8 µM (≈ 1.18 µg/mL) | – |
| COC(=O)/C=C/c1cc(C(F)(F)F)cc(C(F)(F)F)c1 | 100 µM | – | – | – | – |
| O=[N+]([O-])/C=C/c1cc(Cl)cc(Cl)c1 | 2 µM | 0.67 µM | 0.8 | 2.4 µM (≈ 0.523 µg/mL) | – |
| Cc1ccc(Sc2ccc([N+](=O)[O-])c3nonc23)cc1 | 1.3 µM | – | – | – | – |
| O=[N+]([O-])C1=Cc2cc(Cl)ccc2NC1c1ccc(F)cc1 (configuration not stated) | – | 33 µM | – | – | – |
| NS(=O)(=O)c1ccc(SCCO)c2nonc12 | 100 µM | – | – | – | – |
| O=[N+]([O-])C1=Cc2cc(Cl)ccc2OC1c1ccc(F)cc1 (configuration not stated) | 6 µM | – | – | – | – |
| O=[N+]([O-])/C=C/c1ccccc1I | 1 µM | 16 µM | 0.2 | 4.8 µM (≈ 1.32 µg/mL) | – |
| O=[N+]([O-])C1=Cc2c(ccc3ccccc23)OC1c1ccc(F)cc1 (configuration not stated) | 10 µM | 0.78 µM | 8.3 | 1.2 µM (≈ 0.386 µg/mL) | Active |
| CCOC(=O)C1=Cc2cc(Cl)cc(Cl)c2OC1c1ccc(F)cc1 (configuration not stated) | 12 µM | – | – | – | – |
| O=C(Nc1ccccc1)OCCSc1ccc([N+](=O)[O-])c2nonc12 | 2.2 µM | – | – | – | – |
| O=[N+]([O-])/C=C/c1ccccc1C(F)(F)F | 0.1 µM | 8.8 µM | 0.04 | 2.4 µM (≈ 0.521 µg/mL) | – |
| O=[N+]([O-])C1=Cc2cc(Cl)cc(Cl)c2OC1c1ccc(I)cc1 (configuration not stated) | 10 µM | – | – | – | – |
| O=C(O)/C=C/c1cc(C(F)(F)F)cc(C(F)(F)F)c1 | 100 µM | – | – | – | – |
| O=[N+]([O-])C1=Cc2cc(Cl)cc(Cl)c2OC1c1ccc(Br)cc1 (configuration not stated) | – | 25 µM | – | – | – |

| Compound | MCC at 24 h [1] | Kd [2] | selectivity ratio [3] | MIC [4] | Activity [5] |
| --- | --- | --- | --- | --- | --- |
| O=[N+]([O-])/C=C/c1cccc(C(F)(F)F)c1 | 40 µM | 7.9 µM | 8.4 | 4.75 µM (≈ 1.03 µg/mL) | Active |
| CN(C)c1ccc([N+](=O)[O-])c2nonc12 | 100 µM | – | – | – | – |
| COc1ccc(C(=O)OCCSc2ccc([N+](=O)[O-])c3nonc23)cc1 | 8 µM | – | – | – | – |
| O=[N+]([O-])/C=C/c1ccc(F)cc1 | 20 µM | 40 µM | 18.9 | 1.06 µM (≈ 0.177 µg/mL) | Active |
| COc1ccc(Sc2ccc([N+](=O)[O-])c3nonc23)cc1 | 3 µM | 2.6 µM | 1.5 | 2 µM (≈ 0.607 µg/mL) | Active |
| O=[N+]([O-])/C=C/c1cc(C(F)(F)F)cc(C(F)(F)F)c1 | 3.5 µM | 3.5 µM | 1.5 | 2.4 µM (≈ 0.684 µg/mL) | – |
| COc1ccc(C2(C)SCc3cc(C)c(C)cc3CS2)cc1 | 100 µM | – | – | – | – |
| O=[N+]([O-])/C=C/c1c(F)c(F)c(F)c(F)c1F | 0.01 µM | 10 µM | 0.001 | 8 µM (≈ 1.91 µg/mL) | – |
| O=[N+]([O-])C1=Cc2cc(Cl)cc(Cl)c2OC1c1ccc(F)cc1 (configuration not stated) | 6 µM | – | – | – | – |
| O=[N+]([O-])/C=C/c1ccc(I)cc1 | 10 µM | 6.6 µM | 9.4 | 1.06 µM (≈ 0.292 µg/mL) | Active |
| O=[N+]([O-])/C=C/c1ccc(Br)cc1 | 8 µM | 4.1 µM | 15.1 | 0.53 µM (≈ 0.121 µg/mL) | Active |
| O=[N+]([O-])C1=Cc2cc(Cl)ccc2OC1c1ccc(Cl)cc1 (configuration not stated) | 6 µM | – | – | – | – |
| COc1ccc(CSc2ccc(N)c3nonc23)cc1 | 100 µM | – | – | – | – |
| O=[N+]([O-])/C=C/c1c(F)cc(Cl)cc1F | 20 µM | 7.4 µM | 37.7 | 0.53 µM (≈ 0.116 µg/mL) | Active |
| CSc1ccc(C2Oc3ccccc3C=C2[N+](=O)[O-])cc1 (configuration not stated) | 1 µM | – | – | – | – |
| O=[N+]([O-])/C=C/c1cc(C(F)(F)F)ccc1F | 8 µM | 4.4 µM | 15.1 | 0.53 µM (≈ 0.125 µg/mL) | – |
| COc1ccc(CSc2ccc(S(N)(=O)=O)c3nonc23)cc1 | 12 µM | – | – | – | – |
| COc1ccc(CCCSc2ccc([N+](=O)[O-])c3nonc23)cc1 | 1 µM | – | – | – | – |
| O=C(OCCSc1ccc([N+](=O)[O-])c2nonc12)c1ccc(Cl)cc1Cl | 4 µM | – | – | – | – |
| COC(=O)C1=C(c2ccccc2Cl)Oc2ccc([N+](=O)[O-])cc2C1 | 70 µM | – | – | – | – |
